# Screening results (PubChem)
# NS3 helicase inh – inhibitors of HCV NS3 helicase, primary screen, biochemical, Cy5 molecular beacon fluorescence | inhibition, % at 10.9 µM | 0.56% of 290,000 active | Hepatitis C virus NS3 helicase | NS3 helicase DNA unwinding;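 active = inhibition above the mean of all tested compounds plus 3 SD, set per campaign, cut at about 35% in these data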;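 also: 0% = DMSO wells and 100% = thioflavine S control wells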
#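 Material: hepatitis C virus NS3 helicase domain fragment enzyme; measured by: Cy5 fluorescence, 0 and 60 min reads; control set: DMSO and thioflavine S; incubation: 60 min unwinding reaction at 25 °C after ATP addition; read-out basis: % inhibition from 60/0 min fluorescence ratio, DMSO 0%, thioflavine S 100%; repeats: singlicate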
# p97 ATPase inh – inhibitors of human p97 ATPase, primary screen, biochemical; recombinant p97 ATPase, Kinase-Glo ATP luminescence, 3 h; inhibition, % at 8 µM; Transitional endoplasmic reticulum ATPase (Homo sapiens), P55072; 0.42% of 220,000 active; in the data active = inhibition above about 15%;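 also: 0% = DMSO vehicle and 100% = wells lacking enzyme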
# CHOP inh – inhibitors of CHOP promoter induction, primary screen, cell-based, unfolded protein response, luciferase reporter; CHO-K1 CHOP-promoter luciferase, tunicamycin-induced, 15-18 h; inhibition, % at 10 µM; 3.8% of 220,000 active; AID 2732, 2010;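 active = compounds that reduced the stress-induced luciferase reporter signal by more than about 70% of percent inhibition, limit read from the data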;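 also: 0% = tunicamycin plus vehicle and 100% = wells without tunicamycin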
# M18AAP inhibitor – PfM18AAP inhibitors, malaria aminopeptidase, primary screen, biochemical, QFRET, recombinant enzyme; M18 aspartyl aminopeptidase (Plasmodium falciparum 3D7); H-Glu-NHMec fluorogenic cleavage; inhibition, % at 7.35 µM; 1.2% of 290,000 active;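 active = inhibition above the campaign mean inhibition over all tested compounds plus 3 SD, cut at about 28% in these data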;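 also: 0% = plate median of test compound wells and 100% = 2 mM ZnCl2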
# CHOP UPR activ – activators of apoptotic CHOP UPR arm, primary screen, cell-based, CHO-CHOP luciferase reporter, luminescence, uHTS. UPR activation; percent of tunicamycin response over DMSO baseline. 0.34% of 330,000 active. AID 449763, 2010. activation, % at 10 µM;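 active = at 10 µM dose, activation of 40% or more, normalized to positive control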;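 also: 100% = tunicamycin at 10 µg/mL and 0% = DMSO alone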
#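 Assay system: CHO cells with stable CHOP pathway luciferase reporter; Buffer or medium: F12 plus 10% serum; Times: 16-18 h cell attachment, then 6 h compound exposure, 37 °C; Signal: luciferase luminescence; Read-out basis: percent activation relative to tunicamycin control; Control set: tunicamycin high control, DMSO low control.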
# UPR XBP1 act – activators of adaptive XBP1 UPR arm, primary screen, cell-based, CHO-XBP1 luciferase reporter, luminescence, uHTS | 0.33% of 330,000 active | IRE1-XBP1 UPR activation; percent of tunicamycin response, DMSO as zero | AID 463104, 2010 | activation, % at 20 µM;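 active = versus positive control, 20 µM dose yields 30% or more activation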;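 also: 100% = tunicamycin at 10 µg/mL and 0% = DMSO only wells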
#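 Material: IRE1-XBP1 luciferase reporter CHO line / Quantity: one thousand reporter cells per well / Buffer or medium: F12 with 10% serum / Compound: 20 µM single concentration, DMSO 1% / Times: 6 h treatment, 37 °C / Detection: Steady-Glo luciferase glow luminescence, 10 min after reagent addition / Benchmarks: tunicamycin high, DMSO low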
# Active calls of the source: *; / = not tested or not shown. This is a sample that favours compounds with a hit; in the whole collection about 4.5% have one here.
SMILES,NS3 helicase inh,p97 ATPase inh,CHOP inh,M18AAP inhibitor,CHOP UPR activ,UPR XBP1 act
COc1cc(OC)cc(-c2c(-c3cccs3)c3cc(-c4ccc(OCc5ccccc5)cc4)ccc3n2C)c1,/,/,/,/,0,-2
COCCNC(=O)CN(C(=O)c1ccc(N2CCCC2)nc1)c1ccc(Cl)cc1,5,/,/,-1,-1,-3
S=C(NCCC(c1ccccc1)c1ccccc1)Nc1ccc(Cl)cc1,-16,-1,78*,0,1,-1
COc1ccccc1CNS(=O)(=O)c1ccc(-n2cnnn2)c(C)c1,1,/,/,5,-1,0
CCn1c(CC(=O)Nc2ccc(C)c(Cl)c2)nnc1SCC(=O)Nc1nc(C)cs1,1,-1,79*,2,-1,1
O=C(Nc1nnc(-c2cccs2)o1)c1cccc(Oc2ccccc2)c1,26,8,84*,-6,4,1
O=C(O)CCC(=O)Nc1nc2ccccc2s1,3,1,72*,9,1,-1
CCC(C)(C)C1CCC(=NNS(=O)(=O)c2ccc(C)c([N+](=O)[O-])c2)CC1 (stereo unspecified),7,3,70*,-8,-2,0
O=C(CSc1nc2cc3ccccc3cc2[nH]1)Nc1ccc(F)cc1,-8,-1,81*,0,2,4
O=C(CN1C(=O)c2ccccc2S1(=O)=O)NCCc1ccc(F)cc1,/,/,/,/,4,-3
Cc1ccc2nc(-c3ccc(N)cc3)sc2c1,-20,0,78*,-1,-6,-5
CC(=O)Nc1ccc(NC(=O)CNC(=O)c2cccc(C)c2)cc1,17,/,/,0,0,-2
CC(C)(C)c1ccc(C(=O)Nc2ccc(C(=O)N3CCCC3)cc2)cc1,-7,/,/,-6,-1,-3
CCc1ccc(Nc2nnc(SCn3nnc4ccccc4c3=O)s2)cc1,3,-4,82*,-10,1,-1
Cc1cc(OC(=O)c2ccc(S(=O)(=O)N3CCCC3)cc2)c([N+](=O)[O-])c(=O)[nH]1,-7,6,-25,0,-1,-1
COc1ccc(N(Cc2cc(=O)[nH]c3ccccc23)C(=O)CCl)cc1,-4,/,/,2,-1,-11
CCOc1cccc(CNc2ccc(O)cc2)c1OCc1ccccc1Cl,13,5,27,16,-1,4
CCCCN(CCCC)c1nc2ccccc2nc1C(C#N)C(=O)NCCCOC (stereo unspecified),8,1,15,0,0,0
COc1cc(OC)c(NC(=O)c2ccco2)cc1Cl,-3,7,72*,-1,0,0
CC(C)OC(=O)C(C(=O)C(F)(F)F)c1cc(NS(=O)(=O)c2ccc3ccccc3c2)c2ccccc2c1O (stereo unspecified),26,6,92*,5,3,-1
OC[C@H]1O[C@@H](Oc2cc(O)cc(/C=C/c3ccc(O)cc3)c2)[C@H](O)[C@@H](O)[C@@H]1O,-4,8,-19,40*,/,/
Cc1nn(-c2ccccc2)c(C)c1/C=N/n1c(-c2ccncc2)n[nH]c1=S,1,3,5,12,1,2
CCC1CCc2sc(C(=O)NCC(c3ccccc3OC)N3CCCC3)cc2C1 (stereo unspecified),/,/,/,/,0,3
CCOC(=O)Cn1c(COc2ccccc2OC)[n+](C)c2ccccc21,/,/,/,/,0,-2
CCc1ccc(C(=O)c2cncc(Br)c2)cc1,-5,-2,74*,-2,2,1
Cc1ccccc1OCC(O)Cn1c2ccccc2c2ccccc21 (stereo unspecified),-28,0,90*,2,2,-2
O=C(CSc1nnc(COc2ccc(Cl)cc2)o1)OC1CCCCC1,13,-9,74*,-17,-1,-1
COc1ccc(C)cc1S(=O)(=O)N1c2ccc(C)cc2C2CN(C)CCC21 (stereo unspecified),/,/,/,/,-1,-3
Cc1ccc(C(C)C)c(OCc2nc(-c3nonc3N)no2)c1,-7,0,95*,-9,4,3
CCn1c(=O)c([N+](=O)[O-])c(Cl)c2ccccc21,-6,2,108*,-94,-10,-6
